According to ChEMBL document CHEMBL3853277, “Efficient Synthesis of Glaziovianin A Isoflavone Series from Dill and Parsley Extracts and Their in Vitro/in Vivo Antimitotic Activity” (J Nat Prod, 2016):

Tests used:
Paracentrotus lividus [1] = assay: Antimitotic activity against sea urchin Paracentrotus lividus L embryo assessed as induction of tuberculate egg formation; format: functional
How it was run: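 Fertilized eggs were exposed 8−15 min post-fertilization to 2-fold decreasing concentrations, as a monolayer of up to 2000 embryos/mL in filtered seawater at room temperature. The 10 mM DMSO stock was diluted 10-fold in 96% EtOH. Cleavage alteration or arrest was scored by light microscopy at 2.5−5.5 h post-fertilization, and the effective threshold concentration was recorded from duplicate measurements.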

Paracentrotus lividus [2] = assay: Antimitotic activity in sea urchin Paracentrotus lividus L embryo assessed as induction of cleavage alteration; format: functional
How it was run: (§1)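 Gametes collected by intracoelomic 0.5 M KCl injection; fertilized eggs (8−15 min postfertilization) exposed in seawater to 2-fold decreasing concentrations, up to 2000 embryos/mL, room temperature. Stocks 10 mM in DMSO diluted 10-fold in 96% EtOH. Cleavage alteration/arrest scored at 2.5−5.5 h; effective threshold concentration reported, duplicate measurements.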

[3] = Growth inhibition of human A549 cells by MTS assay; format: functional, cell-based
How it was run: (§2)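 Cancer lines grown in their own media with 10% FBS at 37 °C, 5% CO2; 1 × 10^4 cells/well treated 48 h at 0.01−100 μM (DMSO stocks, 0.1% DMSO control), quadruplicate wells. MTS reagent 1−4 h, absorbance 490 nm. IC50 by sigmoidal fitting; mean ± SD of three independent experiments.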

[4] = Growth inhibition of human SKOV3 cells measured after 48 hrs by MTS assay; format: functional, cell-based; conditions: SK-OV-3, 48 h; how it was run: as §2
[5] = Growth inhibition of human PC3 cells measured after 48 hrs by MTS assay; format: functional, cell-based; conditions: PC-3, 48 h; how it was run: as §2
[6] = Growth inhibition of human HCT116 cells measured after 48 hrs by MTS assay; format: functional, cell-based; conditions: HCT-116, 48 h; how it was run: as §2
Paracentrotus lividus [7] = assay: Antimitotic activity against sea urchin Paracentrotus lividus L embryo assessed as induction of embryo spinning; format: functional
How it was run: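 Hatched free-swimming blastulae (8−9 h postfertilization) exposed to 2-fold decreasing concentrations in seawater, room temperature; DMSO stock diluted 10-fold in 96% EtOH. Observed to four-arm pluteus (34−36 h); spinning on well bottom without forward movement scored as microtubule destabilization; effective threshold concentration, duplicate measurements.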

[8] = Growth inhibition of human MDA-MB-231 cells measured after 48 hrs by MTS assay; format: functional, cell-based; conditions: MDA-MB-231, 48 h; how it was run: as §2
[9] = Growth inhibition of human PBMC cells measured after 48 hrs by MTS assay; format: cell-based
How it was run: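 PBMCs from healthy volunteers by Ficoll-Paque density separation, washed in RPMI 1640, cultured in RPMI 1640 with 10% heat-inactivated FBS at 37 °C, 5% CO2. Seeded 1 × 10^4 cells/well, treated 48 h at 0.01−100 μM, 0.1% DMSO control, quadruplicate wells; MTS read at 490 nm; IC50 by sigmoidal fitting, three experiments.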

[10] = Growth inhibition of human DU145 cells measured after 48 hrs by MTS assay; format: functional, cell-based; conditions: DU-145, 48 h; how it was run: as §2
[11] = Growth inhibition of human A375 cells measured after 48 hrs by MTS assay; format: functional, cell-based; conditions: A-375, 48 h; how it was run: as §2
Paracentrotus lividus [12] = assay: Antimitotic activity against sea urchin Paracentrotus lividus L embryo assessed as induction of cleavage arrest; format: functional; how it was run: as §1

**Q.** Which results are given for COc1ccc(-c2coc3cc(OC)c(OC)cc3c2=O)cc1?
**A.** EC (Paracentrotus lividus [1]): 1 µM; EC (Paracentrotus lividus [2]): 0.2 µM; IC50 [3]: > 10 µM; IC50 [4]: > 10 µM; IC50 [5]: > 10 µM; IC50 [6]: > 10 µM; EC (Paracentrotus lividus [7]): >5 µM; IC50 [8]: > 10 µM; IC50 [9]: > 10 µM; IC50 [10]: > 10 µM; IC50 [11]: > 10 µM

**Q.** With COc1ccc(-c2coc3cc(OC)c(OC)c(OC)c3c2=O)cc1 as the molecule, how does the EC (Paracentrotus lividus [2]) read?
**A.** >4 µM

**Q.** What about the EC (Paracentrotus lividus [12]) of the same molecule?
**A.** >4 µM

**Q.** What about the EC (Paracentrotus lividus [7]) of the same molecule?
**A.** >4 µM

**Q.** Which results are given for COc1ccc(/C=C\c2cc(OC)c(OC)c(OC)c2)cc1OP(=O)([O-])[O-].[Na+].[Na+] [FOSBRETABULIN DISODIUM]?
**A.** EC (Paracentrotus lividus [2]): 0.005 µM; EC (Paracentrotus lividus [12]): 0.01 µM; IC50 [3]: 0.0234 µM; IC50 [4]: 0.0077 µM; IC50 [5]: 0.0062 µM; IC50 [6]: 0.0016 µM; EC (Paracentrotus lividus [7]): 0.05 µM; IC50 [8]: 0.0028 µM; IC50 [9]: 0.17 µM; IC50 [10]: 0.0014 µM; IC50 [11]: 0.0016 µM

**Q.** Which EC (Paracentrotus lividus [1]) does the source give for COc1cc2occ(-c3cc4c(c(OC)c3OC)OCO4)c(=O)c2cc1OC here?
**A.** 5 µM

**Q.** What about the EC (Paracentrotus lividus [2]) of the same molecule?
**A.** 0.5 µM

**Q.** What about the IC50 [3] of the same molecule?
**A.** > 10 µM

**Q.** And the IC50 [4]?
**A.** > 10 µM

**Q.** What about the IC50 [5] of the same molecule?
**A.** 7.3 µM

**Q.** And the IC50 [6]?
**A.** 3.4 µM

**Q.** And the EC (Paracentrotus lividus [7])?
**A.** >5 µM

**Q.** What about the IC50 [8] of the same molecule?
**A.** 7.1 µM

**Q.** And the IC50 [9]?
**A.** > 10 µM

**Q.** And the IC50 [10]?
**A.** 6.4 µM

**Q.** And the IC50 [11]?
**A.** 1.7 µM

**Q.** Which results are given for COc1cc2occ(-c3cc(OC)c(OC)c(OC)c3)c(=O)c2cc1OC?
**A.** EC (Paracentrotus lividus [1]): 1 µM; EC (Paracentrotus lividus [2]): 0.2 µM; IC50 [3]: > 10 µM; IC50 [4]: 4.3 µM; IC50 [5]: 5.1 µM; IC50 [6]: 2.8 µM; EC (Paracentrotus lividus [7]): >5 µM; IC50 [8]: > 10 µM; IC50 [9]: > 10 µM; IC50 [10]: 4.9 µM; IC50 [11]: 3.2 µM

**Q.** What does the source list for COc1cc2occ(-c3cc(OC)c4c(c3OC)OCO4)c(=O)c2cc1OC [GLAZIOVIANIN A]?
**A.** EC (Paracentrotus lividus [2]): 0.05 µM; EC (Paracentrotus lividus [12]): 0.5 µM; IC50 [3]: 1.1 µM; IC50 [4]: 0.43 µM; IC50 [5]: 0.83 µM; IC50 [6]: 0.69 µM; EC (Paracentrotus lividus [7]): 4 µM; IC50 [8]: 2.2 µM; IC50 [9]: > 10 µM; IC50 [10]: 0.87 µM; IC50 [11]: 0.27 µM

**Q.** Which results are given for COc1ccc(-c2coc3c(OC)c4c(c(OC)c3c2=O)OCO4)cc1OC?
**A.** EC (Paracentrotus lividus [2]): >4 µM; EC (Paracentrotus lividus [12]): >4 µM; IC50 [3]: > 10 µM; IC50 [4]: > 10 µM; IC50 [5]: > 10 µM; IC50 [6]: > 10 µM; EC (Paracentrotus lividus [7]): >4 µM; IC50 [8]: > 10 µM; IC50 [9]: > 10 µM; IC50 [10]: > 10 µM; IC50 [11]: > 10 µM

**Q.** Which results are given for COc1ccc(-c2coc3cc(OC)c(O)cc3c2=O)cc1?
**A.** EC (Paracentrotus lividus [1]): 4 µM; EC (Paracentrotus lividus [2]): 1 µM; EC (Paracentrotus lividus [7]): >5 µM

**Q.** For COc1cccc(-c2coc3cc(OC)c(OC)cc3c2=O)c1, which EC (Paracentrotus lividus [2]) is on record?
**A.** 2 µM

**Q.** And the EC (Paracentrotus lividus [12])?
**A.** >4 µM

**Q.** And the IC50 [3]?
**A.** > 10 µM

**Q.** What about the IC50 [4] of the same molecule?
**A.** > 10 µM

**Q.** What about the IC50 [5] of the same molecule?
**A.** > 10 µM

**Q.** What about the IC50 [6] of the same molecule?
**A.** > 10 µM

**Q.** And the EC (Paracentrotus lividus [7])?
**A.** >5 µM

**Q.** What about the IC50 [8] of the same molecule?
**A.** > 10 µM

**Q.** What about the IC50 [9] of the same molecule?
**A.** > 10 µM

**Q.** What about the IC50 [10] of the same molecule?
**A.** > 10 µM

**Q.** And the IC50 [11]?
**A.** > 10 µM

**Q.** What does the source list for COc1cc2occ(-c3cc(OC)c4c(c3)OCO4)c(=O)c2cc1OC?
**A.** EC (Paracentrotus lividus [1]): 1 µM; EC (Paracentrotus lividus [2]): 0.1 µM; IC50 [3]: > 10 µM; IC50 [4]: > 10 µM; IC50 [5]: > 10 µM; IC50 [6]: > 10 µM; EC (Paracentrotus lividus [7]): >5 µM; IC50 [8]: > 10 µM; IC50 [9]: > 10 µM; IC50 [10]: > 10 µM; IC50 [11]: 6.1 µM

**Q.** With COc1ccc(-c2coc3c(OC)c(OC)c(OC)cc3c2=O)cc1OC as the molecule, how does the EC (Paracentrotus lividus [2]) read?
**A.** 4 µM

**Q.** And the EC (Paracentrotus lividus [12])?
**A.** >4 µM

**Q.** And the EC (Paracentrotus lividus [7])?
**A.** >4 µM

**Q.** Which results are given for COc1ccc(-c2coc3cc(OC)c(OC)cc3c2=O)cc1OC?
**A.** EC (Paracentrotus lividus [2]): 4 µM; EC (Paracentrotus lividus [12]): >4 µM; IC50 [3]: > 10 µM; IC50 [4]: > 10 µM; IC50 [5]: > 10 µM; IC50 [6]: > 10 µM; EC (Paracentrotus lividus [7]): >4 µM; IC50 [8]: > 10 µM; IC50 [9]: > 10 µM; IC50 [10]: > 10 µM; IC50 [11]: > 10 µM

**Q.** With COc1cc2occ(-c3cc(OC)c(OC)c(OC)c3OC)c(=O)c2cc1OC as the molecule, how does the EC (Paracentrotus lividus [2]) read?
**A.** >4 µM

**Q.** What about the EC (Paracentrotus lividus [12]) of the same molecule?
**A.** >4 µM

**Q.** And the IC50 [3]?
**A.** > 10 µM

**Q.** What about the IC50 [4] of the same molecule?
**A.** > 10 µM

**Q.** What about the IC50 [5] of the same molecule?
**A.** > 10 µM

**Q.** What about the IC50 [6] of the same molecule?
**A.** > 10 µM

**Q.** And the EC (Paracentrotus lividus [7])?
**A.** >4 µM

**Q.** What about the IC50 [8] of the same molecule?
**A.** > 10 µM

**Q.** And the IC50 [9]?
**A.** > 10 µM

**Q.** What about the IC50 [10] of the same molecule?
**A.** > 10 µM

**Q.** What about the IC50 [11] of the same molecule?
**A.** > 10 µM
